Data from article PMC6925334 (ACS chemical biology, 2019).

Columns and labels:
IRE1β* RNase = IRE1β* RNase (Homo sapiens, UniProt Q76MJ5); experiment: fluorescence-quenched XBP1 mini-substrate RNase assay, IRE1β*; format: biochemical
Outline: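 Recombinant IRE1β* RNase cleaves a FRET-quenched XBP1 mini-substrate, monitored in real time as a fluorescence increase. Activation is tested at a low, mainly monomeric IRE1β* concentration and inhibition at a higher, dimer-containing concentration. Initial cleavage rates are compared with DMSO. IC50 values are mean ± SEM, n=3. Selectivity is the IRE1α* RNase IC50 divided by the IRE1β* RNase IC50.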

IRE1α* RNase = IRE1α* RNase (Homo sapiens, UniProt O75460); experiment: fluorescence-quenched XBP1 mini-substrate RNase assay, IRE1α*; format: biochemical; conditions: read-out: IRE1α RNase IC50, mean ± SEM, n=3
Sequence of IRE1α* RNase (O75460 465-977 limits assumed): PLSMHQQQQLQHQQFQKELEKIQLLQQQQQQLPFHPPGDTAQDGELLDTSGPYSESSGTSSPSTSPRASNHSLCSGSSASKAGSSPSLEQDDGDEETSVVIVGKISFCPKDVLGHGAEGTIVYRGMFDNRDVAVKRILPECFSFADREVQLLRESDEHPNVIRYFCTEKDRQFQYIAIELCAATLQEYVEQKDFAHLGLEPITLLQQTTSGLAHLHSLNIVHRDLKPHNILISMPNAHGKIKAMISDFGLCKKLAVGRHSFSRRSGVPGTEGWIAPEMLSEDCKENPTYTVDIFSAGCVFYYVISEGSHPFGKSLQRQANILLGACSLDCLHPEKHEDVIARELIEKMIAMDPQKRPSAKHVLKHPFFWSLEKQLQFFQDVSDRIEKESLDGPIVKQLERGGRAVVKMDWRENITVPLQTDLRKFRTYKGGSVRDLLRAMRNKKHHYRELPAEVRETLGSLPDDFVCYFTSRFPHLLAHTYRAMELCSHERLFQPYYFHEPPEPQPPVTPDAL
Outline: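 IRE1α* RNase activity was followed in vitro as the real-time rise in fluorescence on cleavage of a FRET-quenched XBP1 mini-substrate. IC50 was taken from inhibition curves, mean ± SEM, n=3. Selectivity is the IRE1α RNase IC50 divided by the IRE1β RNase IC50, for each inhibitor.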

Sequence of IRE1β* RNase (Q76MJ5 452-926 limits assumed): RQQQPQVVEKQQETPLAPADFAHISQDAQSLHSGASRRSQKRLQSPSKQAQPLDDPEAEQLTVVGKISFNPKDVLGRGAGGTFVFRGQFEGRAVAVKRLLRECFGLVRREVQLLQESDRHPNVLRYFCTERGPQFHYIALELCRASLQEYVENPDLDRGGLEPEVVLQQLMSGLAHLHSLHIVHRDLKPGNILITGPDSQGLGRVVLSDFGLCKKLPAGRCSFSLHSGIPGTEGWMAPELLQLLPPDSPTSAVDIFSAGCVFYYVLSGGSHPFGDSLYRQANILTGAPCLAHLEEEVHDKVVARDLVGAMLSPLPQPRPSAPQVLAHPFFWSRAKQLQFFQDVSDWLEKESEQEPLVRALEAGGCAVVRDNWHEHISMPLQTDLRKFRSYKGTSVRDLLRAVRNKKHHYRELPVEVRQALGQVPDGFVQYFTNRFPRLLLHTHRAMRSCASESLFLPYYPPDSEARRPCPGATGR

| rate of XBP1 mini-substrate cleavage relative to the apo form (IRE1β* RNase; Low [IRE1β*] (mainly monomeric), RNase activation) | IRE1β RNase Selectivity (Fold) (IRE1β* RNase; IRE1α* RNase IC50 divided by IRE1β* RNase IC50) | IC50 (IRE1β* RNase; read-out: IRE1β RNase IC50, mean ± SEM, n=3, XBP1 mini-substrate) | IC50 (IRE1α* RNase) | SMILES | effect on ability to cleave the XBP1 mini-substrate (IRE1β* RNase; High [IRE1β*] (RNase active dimer)) |
| --- | --- | --- | --- | --- | --- |
| 12 fold | – | – | – | O=C(Nc1c[nH]nc1-c1nc2ccc(CN3CCOCC3)cc2[nH]1)NC1CC1 [AT9283] | – |
| – | 0.09 Fold | 0.055 ± 0.005 µM | 0.005 ± 0.0023 µM | Cc1ccc2c(NS(=O)(=O)c3ccccc3Cl)cccc2c1Oc1ncccc1-c1ccnc(N[C@H]2CCCNC2)n1 [compound 1] | almost complete loss in its ability to cleave the XBP1 mini-substrate |
